Data set [1] addresses Sodium-dependent serotonin transporter (Homo sapiens) (UniProt P31645). The data set can be described thus: Displacement of [3H]-citalopram from human SERT stably expressed in HEK cell membranes at 10 uM incubated for 90 mins under dark condition by scintillation counting analysis relative to control. For orientation: Displacement assays read how much labelled ligand stays bound in the presence of the test substance.

Data set [2] concerns the target D(2) dopamine receptor (Homo sapiens) (UniProt P14416). Description: Displacement of [3H]-N-methylspiperone from human dopamine D2 receptor at 10 uM incubated for 90 mins under dark condition by scintillation counting analysis relative to control.
Data set [3] concerns the target 5-hydroxytryptamine receptor 7 (Homo sapiens) (UniProt P34969). The data set can be described thus: Displacement of [3H]-LSD from human 5HT7A stably expressed in HEK cell membranes at 10 uM incubated for 90 mins under dark condition by scintillation counting analysis relative to control.
Data set [4] has as its target 5-hydroxytryptamine receptor 5A (Homo sapiens) (UniProt P47898). The data set can be described thus: Displacement of [3H]-LSD from human 5HT5A expressed in Flp-In-CHO cell membranes at 10 uM incubated for 90 mins under dark condition by scintillation counting analysis relative to control.
Data set [5] concerns the target T1, 5-hydroxytryptamine receptor 2C (Homo sapiens) (UniProt P28335).
T1 sequence (whole entry): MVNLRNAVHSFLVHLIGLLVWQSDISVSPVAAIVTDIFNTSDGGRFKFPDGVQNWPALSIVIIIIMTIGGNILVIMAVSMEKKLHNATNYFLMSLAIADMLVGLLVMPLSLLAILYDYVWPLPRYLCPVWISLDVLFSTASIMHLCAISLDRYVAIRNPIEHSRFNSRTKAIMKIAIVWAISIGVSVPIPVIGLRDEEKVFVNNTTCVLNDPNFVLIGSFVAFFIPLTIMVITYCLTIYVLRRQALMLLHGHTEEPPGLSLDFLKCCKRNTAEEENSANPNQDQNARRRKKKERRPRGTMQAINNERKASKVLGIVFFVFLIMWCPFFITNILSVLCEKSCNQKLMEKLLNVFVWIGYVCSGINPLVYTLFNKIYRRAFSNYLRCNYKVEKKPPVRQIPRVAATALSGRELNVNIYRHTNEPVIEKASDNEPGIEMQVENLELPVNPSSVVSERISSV
Description: Displacement of [3H]-mesulergine from human 5HT2C expressed in HEKT cell membranes at 10 uM incubated for 90 mins under dark condition by scintillation counting analysis relative to control.

For data set [6], the target named is 5-hydroxytryptamine receptor 1D (Homo sapiens) (UniProt P28221). The data set can be described thus: Displacement of [3H]-GR125743 from human 5HT1D transiently expressed in HEKT cell membranes at 10 uM incubated for 90 mins under dark condition by scintillation counting analysis relative to control.
The target of data set [7] is Alpha-1D adrenergic receptor (Homo sapiens) (UniProt P25100). The data set can be described thus: Displacement of [3H]-prazosin from human adrenergic alpha1D receptor at 10 uM incubated for 90 mins under dark condition by scintillation counting analysis relative to control.
Data set [8] has as its target Alpha-2C adrenergic receptor (Homo sapiens) (UniProt P18825). Description: Displacement of [3H]-rauwolscine from human adrenergic alpha2C receptor stably expressed in MDCK cell membranes at 10 uM incubated for 90 mins under dark condition by scintillation counting analysis relative to control.
Data set [9] has as its target Delta-type opioid receptor (Homo sapiens) (UniProt P41143). Description: Displacement of [3H]-DADLE from human delta opioid receptor stably expressed in HEK cell membranes at 10 uM incubated for 90 mins under dark condition by scintillation counting analysis relative to control.
The target in data set [10] is Sodium-dependent noradrenaline transporter (Homo sapiens, UniProt P23975). Description: Displacement of [3H]-nisoxetine from human NET stably expressed in HEK cell membranes incubated for 90 mins under dark condition by scintillation counting analysis. Summed up:
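Radioligand competition isotherms for human NET; IC50 from non-linear regression, converted to Ki via the Cheng-Prusoff equation; Ki averaged over repeated experiments.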

Data set [11] in a line: Apparent permeability across apical to basolateral side in MDCK-MDR1 cells. It is filed as ADME, cell-based, Canis lupus familiaris. The following applies: dog.
Data set [12] can be described thus: Clearance in Sprague-Dawley rat at 10 mg/kg, iv. It is filed as ADME, organism-based. The conditions noted are these: in vivo. The method in brief: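 Male Sprague-Dawley rats (200–250 g; n = 3/group) received a single iv dose in 10% DMSO:90% HP-β-CD. Retro-orbital blood was sampled before dosing and at 0.08, 0.25, 0.5, 1, 2, 4, 8 and 24 h. Plasma levels were measured. Parameters came from noncompartmental analysis, reported as mean ± SEM.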

A short description of data set [13]: Volume of distribution at steady state in Sprague-Dawley rat at 20 mg/kg, po. The conditions noted are these: in vivo. It is filed as ADME, organism-based. The method in brief:
(§1)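 Male Sprague-Dawley rats, 200–250 g, n = 3/group, randomly assigned; dosed 10 mg/kg iv or 20 mg/kg po in 10% DMSO:90% HP-β-CD. Retro-orbital blood sampled predose and 0.08 (iv only), 0.25, 0.5, 1, 2, 4, 8, 24 h. Noncompartmental analysis; Cmax read directly from plasma concentration–time plot; mean ± SEM.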

Data set [14] is described as follows: Cmax in Sprague-Dawley rat at 10 mg/kg, iv. It is filed as ADME, organism-based. Also noted: dose 10 mg/kg, route intravenous. The following applies: in vivo. Summed up: as §1
Data set [15] is described as follows: AUC (0 to infinity) in Sprague-Dawley rat at 10 mg/kg, iv. It is filed as ADME, organism-based. The conditions noted are these: in vivo. Also noted: dose 10 mg/kg, route intravenous, time infinity.
Data set [16] can be described thus: Ratio of drug level in brain to plasma in Sprague-Dawley rat at 10 mg/kg, iv after 1 hr. It is filed as ADME, organism-based. Summed up:
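Male Sprague-Dawley rats, n = 3/group, given 10 mg/kg iv in 10% DMSO:90% HP-β-CD. Brain and plasma collected at 0.25 and 1 h after dosing. Brain concentration (ng/g) divided by plasma concentration (ng/mL); mean ± SEM.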

In data set [17] the test system is Rattus norvegicus. Description: In vivo agonist activity at 5HT2CR in Sprague-Dawley rat assessed as increase in number of rat choosing drug associated lever at 0.5 to 5 mg/kg, ip treated 30 mins prior to test by drug discrimination test. It is filed as organism-based. The conditions noted are these: 0.5 h. Summed up:
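Male Sprague-Dawley rats (n = 13), water-restricted, trained to discriminate WAY163909 (0.75 mg/kg ip, 15 min pretreatment) from saline in a two-lever FR20 water-reinforced task. Test compound given ip at 0.5, 1.0, 2.0 and 5.0 mg/kg, 30 min before a 15 min test. Read-out is the percentage of rats selecting the WAY163909 lever; response rate is also recorded.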

The test system of data set [18] is Rattus norvegicus. Description: Potentiation of WAY163909-induced neurobiological activity in Sprague-Dawley rat assessed as increase in number of rat choosing WAY163909 associated lever at 1 mg/kg, ip treated 15 mins prior to WAY163909 addition and measured after 15 mins by drug discrimination test (reference value: 53%). It is filed as functional.
For data set [19], the system named is Rattus norvegicus. The data set can be described thus: Potentiation of WAY163909-induced neurobiological activity in Sprague-Dawley rat assessed as increase in number of rat choosing WAY163909 associated lever at 2 mg/kg, ip treated 15 mins prior to WAY163909 addition and measured after 15 mins in presence of 5HT2CR antagonist SB242084 by drug discrimination test (reference value: 53%). It is filed as functional. The method in brief: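 Two-lever FR20 drug discrimination in male Sprague-Dawley rats (n = 13) trained on WAY163909 0.75 mg/kg ip versus saline. SB242084 (0.5 mg/kg ip) given 15 min before WAY163909. Test compound (2 mg/kg ip) given 15 min before WAY163909 (0.5 mg/kg ip). Rats placed in chambers 15 min after WAY163909. Read-out is the percentage of rats choosing the WAY163909 lever.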

Chain of Delta-type opioid receptor (Homo sapiens) (P41143 whole entry): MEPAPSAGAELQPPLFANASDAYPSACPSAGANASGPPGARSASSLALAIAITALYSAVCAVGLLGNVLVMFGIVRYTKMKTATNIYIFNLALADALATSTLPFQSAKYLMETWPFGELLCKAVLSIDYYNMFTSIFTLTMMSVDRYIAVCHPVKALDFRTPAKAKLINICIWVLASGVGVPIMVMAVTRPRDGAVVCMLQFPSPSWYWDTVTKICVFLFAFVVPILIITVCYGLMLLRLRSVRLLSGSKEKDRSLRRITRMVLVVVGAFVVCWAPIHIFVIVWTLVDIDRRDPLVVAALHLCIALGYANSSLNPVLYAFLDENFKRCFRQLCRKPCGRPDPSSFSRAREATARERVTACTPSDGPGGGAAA
Chain of 5-hydroxytryptamine receptor 1D (Homo sapiens) (P28221 whole entry): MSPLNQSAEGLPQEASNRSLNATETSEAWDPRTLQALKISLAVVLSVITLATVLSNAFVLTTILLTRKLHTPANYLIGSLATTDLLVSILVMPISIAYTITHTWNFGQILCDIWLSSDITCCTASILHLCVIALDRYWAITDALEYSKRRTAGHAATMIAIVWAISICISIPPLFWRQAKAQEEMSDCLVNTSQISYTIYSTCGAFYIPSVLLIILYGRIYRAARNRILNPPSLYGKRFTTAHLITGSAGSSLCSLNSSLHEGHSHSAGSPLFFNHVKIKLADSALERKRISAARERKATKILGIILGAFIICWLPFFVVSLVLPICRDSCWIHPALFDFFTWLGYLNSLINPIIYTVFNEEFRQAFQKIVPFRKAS
Chain of 5-hydroxytryptamine receptor 5A (Homo sapiens) (P47898 whole entry): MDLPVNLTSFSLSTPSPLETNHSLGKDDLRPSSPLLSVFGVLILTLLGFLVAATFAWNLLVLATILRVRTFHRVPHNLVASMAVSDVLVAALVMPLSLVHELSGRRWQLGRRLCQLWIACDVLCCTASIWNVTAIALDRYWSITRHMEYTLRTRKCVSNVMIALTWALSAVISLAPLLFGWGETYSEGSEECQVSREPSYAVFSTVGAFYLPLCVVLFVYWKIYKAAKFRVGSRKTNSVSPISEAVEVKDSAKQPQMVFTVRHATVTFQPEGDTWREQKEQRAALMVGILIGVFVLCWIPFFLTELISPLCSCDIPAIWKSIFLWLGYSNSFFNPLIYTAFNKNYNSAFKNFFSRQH
Chain of Sodium-dependent noradrenaline transporter (P23975 whole entry): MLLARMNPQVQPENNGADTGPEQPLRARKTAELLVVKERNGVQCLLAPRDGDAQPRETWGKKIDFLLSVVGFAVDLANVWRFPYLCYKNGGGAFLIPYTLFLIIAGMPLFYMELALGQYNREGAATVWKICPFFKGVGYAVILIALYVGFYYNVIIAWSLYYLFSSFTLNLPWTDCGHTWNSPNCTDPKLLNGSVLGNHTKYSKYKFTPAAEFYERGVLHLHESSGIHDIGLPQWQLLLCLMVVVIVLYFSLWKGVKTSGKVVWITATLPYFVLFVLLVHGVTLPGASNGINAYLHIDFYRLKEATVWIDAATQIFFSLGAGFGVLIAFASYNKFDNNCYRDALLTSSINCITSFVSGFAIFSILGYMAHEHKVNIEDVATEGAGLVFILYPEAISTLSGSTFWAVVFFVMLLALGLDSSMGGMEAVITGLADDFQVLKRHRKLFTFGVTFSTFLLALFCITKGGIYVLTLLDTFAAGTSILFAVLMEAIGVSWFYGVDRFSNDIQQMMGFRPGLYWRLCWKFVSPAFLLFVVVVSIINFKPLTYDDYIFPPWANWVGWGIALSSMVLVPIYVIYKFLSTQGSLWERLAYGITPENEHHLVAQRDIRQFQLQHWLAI
Chain of Sodium-dependent serotonin transporter (Homo sapiens) (P31645 whole entry, looked up): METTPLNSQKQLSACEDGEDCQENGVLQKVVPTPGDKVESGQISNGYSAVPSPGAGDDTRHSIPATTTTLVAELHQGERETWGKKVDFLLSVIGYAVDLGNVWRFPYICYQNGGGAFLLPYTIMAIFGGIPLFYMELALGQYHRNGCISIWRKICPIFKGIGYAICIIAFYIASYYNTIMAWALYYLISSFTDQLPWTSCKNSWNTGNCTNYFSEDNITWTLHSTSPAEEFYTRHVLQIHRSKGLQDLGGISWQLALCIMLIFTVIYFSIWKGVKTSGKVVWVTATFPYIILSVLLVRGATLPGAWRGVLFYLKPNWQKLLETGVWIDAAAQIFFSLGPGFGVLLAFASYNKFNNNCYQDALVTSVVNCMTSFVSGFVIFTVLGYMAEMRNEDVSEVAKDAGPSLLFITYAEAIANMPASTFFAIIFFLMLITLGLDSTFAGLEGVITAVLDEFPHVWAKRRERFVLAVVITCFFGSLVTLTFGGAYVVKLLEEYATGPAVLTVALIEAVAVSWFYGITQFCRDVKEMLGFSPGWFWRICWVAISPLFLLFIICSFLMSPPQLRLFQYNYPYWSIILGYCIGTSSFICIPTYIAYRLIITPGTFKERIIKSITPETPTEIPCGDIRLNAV
Chain of Alpha-2C adrenergic receptor (Homo sapiens) (P18825 whole entry): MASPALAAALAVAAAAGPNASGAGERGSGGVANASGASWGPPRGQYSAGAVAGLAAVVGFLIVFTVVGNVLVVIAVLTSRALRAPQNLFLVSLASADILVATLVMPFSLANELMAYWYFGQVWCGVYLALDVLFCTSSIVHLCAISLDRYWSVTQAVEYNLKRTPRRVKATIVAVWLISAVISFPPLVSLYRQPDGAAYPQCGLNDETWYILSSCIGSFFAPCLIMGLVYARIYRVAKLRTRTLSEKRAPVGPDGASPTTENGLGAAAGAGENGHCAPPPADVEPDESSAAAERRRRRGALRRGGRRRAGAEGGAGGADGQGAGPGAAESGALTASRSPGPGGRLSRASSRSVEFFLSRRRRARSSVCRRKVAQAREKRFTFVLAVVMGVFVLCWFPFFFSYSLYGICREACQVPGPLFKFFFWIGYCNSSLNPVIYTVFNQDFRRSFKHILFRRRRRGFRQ
Chain of D(2) dopamine receptor (Homo sapiens) (P14416 whole entry): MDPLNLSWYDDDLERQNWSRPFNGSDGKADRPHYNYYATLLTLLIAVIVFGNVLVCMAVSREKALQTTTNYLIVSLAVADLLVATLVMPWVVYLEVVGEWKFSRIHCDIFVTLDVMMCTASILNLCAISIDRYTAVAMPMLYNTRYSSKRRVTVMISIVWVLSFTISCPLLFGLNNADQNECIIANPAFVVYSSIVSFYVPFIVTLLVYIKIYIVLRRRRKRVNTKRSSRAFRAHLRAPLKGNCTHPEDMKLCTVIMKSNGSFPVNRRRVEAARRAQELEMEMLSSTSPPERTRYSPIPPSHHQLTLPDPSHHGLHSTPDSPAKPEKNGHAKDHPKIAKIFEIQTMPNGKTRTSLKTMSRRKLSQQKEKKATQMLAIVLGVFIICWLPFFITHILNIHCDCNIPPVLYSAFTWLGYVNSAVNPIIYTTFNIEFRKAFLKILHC
Chain of 5-hydroxytryptamine receptor 7 (Homo sapiens) (P34969 whole entry): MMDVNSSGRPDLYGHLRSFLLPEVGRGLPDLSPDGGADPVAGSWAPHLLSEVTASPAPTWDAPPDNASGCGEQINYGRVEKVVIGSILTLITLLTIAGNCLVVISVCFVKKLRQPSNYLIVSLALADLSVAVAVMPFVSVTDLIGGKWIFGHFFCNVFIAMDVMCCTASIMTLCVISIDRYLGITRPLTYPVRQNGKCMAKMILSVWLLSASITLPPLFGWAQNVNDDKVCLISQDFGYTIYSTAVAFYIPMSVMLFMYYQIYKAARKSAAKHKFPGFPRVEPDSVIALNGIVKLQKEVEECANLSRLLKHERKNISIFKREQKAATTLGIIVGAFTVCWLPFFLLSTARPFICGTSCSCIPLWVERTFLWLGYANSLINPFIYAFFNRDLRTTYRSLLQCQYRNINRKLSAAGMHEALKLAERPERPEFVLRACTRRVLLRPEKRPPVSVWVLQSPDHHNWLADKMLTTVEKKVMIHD
Chain of Alpha-1D adrenergic receptor (Homo sapiens) (P25100 whole entry): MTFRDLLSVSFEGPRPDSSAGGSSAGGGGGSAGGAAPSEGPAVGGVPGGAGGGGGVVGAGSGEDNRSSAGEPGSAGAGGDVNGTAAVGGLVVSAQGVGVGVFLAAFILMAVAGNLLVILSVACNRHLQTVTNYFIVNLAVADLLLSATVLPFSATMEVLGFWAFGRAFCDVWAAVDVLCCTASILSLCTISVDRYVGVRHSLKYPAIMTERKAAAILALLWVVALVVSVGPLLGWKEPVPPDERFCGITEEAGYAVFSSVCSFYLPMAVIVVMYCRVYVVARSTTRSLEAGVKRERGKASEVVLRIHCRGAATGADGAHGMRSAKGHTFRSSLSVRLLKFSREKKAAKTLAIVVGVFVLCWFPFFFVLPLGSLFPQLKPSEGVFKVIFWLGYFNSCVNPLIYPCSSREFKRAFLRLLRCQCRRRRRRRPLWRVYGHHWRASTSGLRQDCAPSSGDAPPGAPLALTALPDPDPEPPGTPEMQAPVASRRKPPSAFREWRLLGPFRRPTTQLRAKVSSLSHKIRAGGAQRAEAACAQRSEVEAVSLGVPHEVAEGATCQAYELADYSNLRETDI

For orientation: inhibition means the relative decrease from the control value, in per cent. By Ki is commonly meant a dissociation constant, usually derived from enzyme kinetics or from competition with a known ligand. Usually Papp stands for the rate of passage across a membrane or cell layer, normalised by area and donor concentration. What is called Cmax is the highest concentration seen after dosing. As a reminder, the AUC is concentration integrated over time. A higher AUC goes with high exposure. Take `O=C(NC[C@H](O)CO)[C@@H]1C[C@H](c2ccccc2)CCN1` (mixture of isomers): the inhibition in data set [1] is 47.5%; in data set [2], 7.5%; in data set [3], 2.2%; in [4], -4.3%; in data set [5], 26.9%; in data set [6] it was 15.3%. For the same compound, the figures for the inhibition in data set [7], in [8] and in data set [9] were -4.8%, -1.8% and -6.1%, respectively. Also, in [10], the affinity corresponds to a Ki of 2.5 µM. Moreover, the Papp in [11] worked out at 0.04 ×10⁻⁶ cm/s. In data set [12], this compound yielded a CL of 54.7 mL/min/kg. In data set [13], this compound showed a Vdss of 70.6 L/kg. The compound also came in with a Cmax in [14] of 2408.6 ng/mL. Moreover, the AUC in data set [15] worked out at 3065.6 ng·h/mL. For the same compound, in data set [16], the BPR is 0.11. The Activity result with Rattus norvegicus [17] is on record as “Non-Toxic”; with Rattus norvegicus [18], 77%; in the data set on Rattus norvegicus [19], 0%.

Source of the values: ChEMBL document CHEMBL4622923, “Discovery of 4-Phenylpiperidine-2-Carboxamide Analogues as Serotonin 5-HT2C Receptor-Positive Allosteric Modulators with Enhanced Drug-like Properties” (J Med Chem, 2020).
